This is a sample that favours compounds with a hit; in the whole collection about 3.5% have one here.
RGS4 block: human RGS4 inhibition. P49798. AID 463165. HEK293 M3R/RGS4 inducible, Fluo-4 calcium flux; stronger effect = higher value; triggered by carbachol at its EC20. B-score at 10 µM. 310,000 compounds, 0.45% hits;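 active = B-score, a plate-corrected calcium signal, over three deviations above library mean, with baseline fluorescence within five deviations of library mean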;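 also: RGS4 expression induced by doxycycline in cells with stable M3 receptor; B-score is computed from the integrated fluorescence ratio over baseline after carbachol; higher B-score means a larger calcium signal and so more RGS4 inhibition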
Target sequence (P49798 whole entry, looked up): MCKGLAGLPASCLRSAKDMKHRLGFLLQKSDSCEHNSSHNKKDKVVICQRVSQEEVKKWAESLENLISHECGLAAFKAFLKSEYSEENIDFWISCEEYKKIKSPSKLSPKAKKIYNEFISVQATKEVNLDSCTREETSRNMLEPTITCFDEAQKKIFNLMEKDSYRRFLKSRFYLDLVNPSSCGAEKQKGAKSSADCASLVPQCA
MrgX1 allo act: allosterically activates human MrgX1 receptor signaling; Q96LB2; MrgX1-HEK293, Fluo-4 calcium flux, FDSS; stronger effect = higher value; B-score at 10 µM; 310,000 compounds, 0.63% hits; AID 588675;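 active = plate-corrected calcium response at least 3 library SD above typical, normal starting fluorescence, not activating the receptor alone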;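 also: compound read alongside a low EC10 to EC30 dose of BAM8-22 agonist; peak minus trough fluorescence over baseline measured at the second addition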
MrgX1 ag: human MrgX1 receptor agonism, primary screen; Q96LB2; B-score at 10 µM; MrgX1-HEK293 cells, Fluo-4 calcium fluorescence, agonist mode; stronger effect = higher value; AID 588627; 310,000 compounds, 0.44% hits;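 active = calcium response B-score plate-corrected fluorescence ratio at least 3 library SD, with starting fluorescence B-score inside 5 SD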
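Test system: Stable human MrgX1 HEK293 cell line | Schedule: Overnight plating before 1 h dye loading | Read-out basis: Baseline-normalised fluorescence change ratio, B-scored | Detection: Kinetic calcium dye fluorescence, Fluo-4 NW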
RGS4 act: potentiators or activators of RGS4; HEK293 M3R/inducible RGS4, carbachol calcium flux Fluo4; stronger effect = lower value; B-score at 10 µM; 310,000 compounds, 0.92% hits; AID 463111;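 active = B-score of the integrated calcium signal more than 4 SD below the library mean, with starting fluorescence not abnormally high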;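 also: negative B-score means reduced calcium response which marks RGS4 activation or potentiation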
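Assay system: HEK293 FlpIn-TREx cells, stable M3R, doxycycline-inducible RGS4 / Probe or stimulus: carbachol, ECmax concentration / Times: overnight RGS4 induction, 30 min dye load 37 °C, 20 min compound RT / Signal: kinetic calcium fluorescence imaging with Fluo4-AM dye, 2 µM / Measure: Agonist-evoked peak-minus-minimum fluorescence over baseline, integrated ratio, B score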
MrgX1 antagonist: antagonists of human MrgX1 receptor; 310,000 compounds, 1.3% hits; AID 588676; B-score at 10 µM; MRGX1-HEK293 calcium flux, Fluo-4, BAM8-22 antagonism; stronger effect = lower value; Q96LB2;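 active = calcium-response B-score plate-corrected more than 3 library SD below zero, starting fluorescence within 5 deviations, no agonist response on first addition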;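 also: peak minus trough fluorescence over baseline after final BAM8-22 challenge near maximal dose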
RGS4 activ val: RGS4 activation, validation assay; shares compounds with RGS4 act; HEK293 M3R/RGS4 inducible, carbachol calcium flux Fluo4; inhibition, % at 10 µM; 1,100 compounds, 89% hits; AID 602282;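 active = inhibition above 3 SD of the buffer control wells, cut at about 41% in these data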;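 also: signal is the integrated peak-minus-minimum Fluo4 fluorescence over baseline ratio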
RGS4 act ctr: activity in cells without induced RGS4 expression; 1,100 compounds, 82% hits; AID 602283; HEK293 M3R non-induced RGS4, Fluo4 calcium flux; after carbachol challenge at its EC90; inhibition, % at 10 µM; shares compounds with RGS4 act;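 active = inhibition exceeding 3 SD of buffer-only control wells, cut at about 26% in these data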;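 also: percent drop in integrated peak-minus-baseline over baseline Fluo4 ratio after carbachol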
Active calls of the source: *.

`CCN(C1CCCCC1)S(=O)(=O)c1ccc(S(=O)(=O)N2CCN(CCC#N)CC2)cc1` gave RGS4 block inactive, MrgX1 allo act inactive, MrgX1 ag inactive, RGS4 act -9.1*, MrgX1 antagonist inactive, RGS4 activ val 90* and RGS4 act ctr 65*.
Cc1ccccc1Cc1c(C)nc2nc(SCC(=O)NCCCN3CCCC3)nn2c1C was read as RGS4 block inactive, MrgX1 allo act inactive, MrgX1 ag inactive, RGS4 act -8.7*, MrgX1 antagonist inactive, RGS4 activ val 72* and RGS4 act ctr 37*.
`Cc1cc2c3c([nH]c2cc1S(=O)(=O)NCc1ccc(CN2CCCCCC2)o1)CCCC3=O` gave RGS4 block inactive, MrgX1 allo act inactive, MrgX1 ag inactive, RGS4 act -8.6*, MrgX1 antagonist inactive, RGS4 activ val 75* and RGS4 act ctr 46*.
For O=C(Nc1ccccc1C(F)(F)F)c1cc(-c2ccco2)on1 the results were RGS4 block inactive, MrgX1 allo act inactive, MrgX1 ag inactive, RGS4 act inactive and MrgX1 antagonist inactive.
For CC1=C(C(=O)OC(C)(C)C)C(c2ccc3ccccc3c2)NC(=O)N1C (configuration not stated) the results were RGS4 block inactive, MrgX1 allo act inactive, MrgX1 ag inactive, RGS4 act -8*, MrgX1 antagonist inactive, RGS4 activ val 94* and RGS4 act ctr 81*.
Screening CC(C)(C)S(=O)(=O)c1ccsc1C(=O)O returned RGS4 block inactive, MrgX1 allo act inactive, MrgX1 ag inactive, RGS4 act -16*, MrgX1 antagonist inactive, RGS4 activ val 0 and RGS4 act ctr 0.
For O=C(CN1CCN(C(=O)c2ccco2)CC1)Nc1ccc(Br)cc1 the results were RGS4 block inactive, MrgX1 allo act inactive, MrgX1 ag inactive, RGS4 act inactive and MrgX1 antagonist inactive.
Screening O=C(Nc1ccc(Cl)c(Cl)c1)c1cccnc1 returned RGS4 block inactive, MrgX1 allo act inactive, MrgX1 ag inactive, RGS4 act inactive and MrgX1 antagonist inactive.
For COc1ccc(NC(=O)C2CC2)cc1OC1CCCC1 the results were RGS4 block inactive, MrgX1 allo act inactive, MrgX1 ag inactive, RGS4 act inactive and MrgX1 antagonist inactive.
Screening COc1cc(NS(=O)(=O)c2ccc(NC(=O)NC3CCCCC3)cc2)nc(OC)n1 returned RGS4 block inactive, MrgX1 allo act inactive, MrgX1 ag inactive, RGS4 act inactive and MrgX1 antagonist inactive.
For N=c1c2c(-c3ccccc3)c(-c3ccccc3)oc2ncn1CCN1CCOCC1 the results were RGS4 block inactive, MrgX1 allo act inactive, MrgX1 ag inactive, RGS4 act -9*, MrgX1 antagonist inactive, RGS4 activ val 58* and RGS4 act ctr 84*.
Screening CC(C)c1ccc(-c2cc(C(=O)N3CCOCC3)c3cc(Br)ccc3n2)cc1 returned RGS4 block inactive, MrgX1 allo act inactive, MrgX1 ag inactive, RGS4 act -8.4*, MrgX1 antagonist inactive, RGS4 activ val 80* and RGS4 act ctr 38*.
For c1ccc(-c2nc(N3CCCCCC3)nc(-n3ccnc3)n2)cc1 the results were RGS4 block inactive, MrgX1 allo act inactive, MrgX1 ag inactive, RGS4 act -8.7*, MrgX1 antagonist inactive, RGS4 activ val 92* and RGS4 act ctr 61*.
`CCOc1cccc(C(=O)NC(=S)Nc2ccc(N3CCN(CC)CC3)cc2)c1` gave RGS4 block inactive, MrgX1 allo act inactive, MrgX1 ag inactive, RGS4 act -11*, MrgX1 antagonist inactive, RGS4 activ val 92* and RGS4 act ctr 87*.
